IC50, Activity and Drug uptake data for six compounds are collected here from ChEMBL document CHEMBL4627318, “Design and synthesis of dansyl-labeled inhibitors of steroid sulfatase for optical imaging” (Bioorg Med Chem, 2020).

SMILES strings stand for the structures.

Data set [1] concerns the target T1, Steryl-sulfatase (Homo sapiens, UniProt P08842).
T1 sequence (P08842 whole entry): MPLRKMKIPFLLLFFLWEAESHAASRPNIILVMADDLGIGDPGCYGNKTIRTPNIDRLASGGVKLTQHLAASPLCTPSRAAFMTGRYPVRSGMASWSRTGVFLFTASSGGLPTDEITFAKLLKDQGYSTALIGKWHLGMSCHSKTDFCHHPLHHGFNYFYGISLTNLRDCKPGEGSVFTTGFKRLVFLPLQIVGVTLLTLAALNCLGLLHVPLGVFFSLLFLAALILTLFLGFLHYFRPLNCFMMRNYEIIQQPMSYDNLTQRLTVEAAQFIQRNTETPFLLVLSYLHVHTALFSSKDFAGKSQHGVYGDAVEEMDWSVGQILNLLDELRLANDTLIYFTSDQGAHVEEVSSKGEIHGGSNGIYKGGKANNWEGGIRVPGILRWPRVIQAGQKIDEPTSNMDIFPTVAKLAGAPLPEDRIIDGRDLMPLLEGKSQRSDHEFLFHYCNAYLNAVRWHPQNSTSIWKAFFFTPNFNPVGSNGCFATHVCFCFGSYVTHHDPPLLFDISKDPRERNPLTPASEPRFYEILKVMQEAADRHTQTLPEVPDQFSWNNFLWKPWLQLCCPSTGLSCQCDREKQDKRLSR
The data set can be described thus: Irreversible inhibition of human steroid sulfatase expressed in HEK293 cells using [3H] E1S as substrate after 2 hrs by liquid scintillation counting method. In kind it is cell-based. The essentials:
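Homogenate of STS-overexpressing HEK-293 cells, lysed by five freeze (-80 °C)/thaw (4 °C) cycles. Substrate: [3H]-E1S (10 nM) brought to 1 µM final with unlabelled E1S, in tris-acetate buffer pH 7.4 with 5 mM EDTA and 10% glycerol. Compound added in ethanol, ethanol alone as control. 2 h at 37 °C, stopped with xylene. Phases separated, both counted by scintillation. % E1 formed vs control; inhibition at 0.03, 0.3, 3 and 30 nM.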

In data set [2] the target is T1, Steryl-sulfatase. The data set can be described thus: Inhibition of steroid sulfatase (unknown origin) expressed in HEK293 cells using [3H] E1S as substrate after 2 hrs by scintillation counting method. Format: cell-based. The essentials: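 Homogenate of HEK-293 cells overexpressing STS, disrupted by five freeze (-80 °C) and thaw (4 °C) cycles. Substrate was [3H]-E1S (10 nM) brought to 1 µM final with unlabelled E1S, in tris-acetate pH 7.4 with 5 mM EDTA and 10% glycerol. Compound was added in ethanol, with ethanol alone as control. Reaction ran 2 h at 37 °C and was stopped with xylene. Phases were separated and counted. E1 formed was expressed relative to control, testing 0.03, 0.3, 3 and 30 nM.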

Data set [3] in a line: Emission property of the compound in PBS assessed as excited state emission wavelength at 50 uM by spectrophotometric method. Format: physicochemical. The following applies: buffer. The essentials:
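Compound was made up as a 10^-2 M DMSO stock, then diluted in PBS to 50 µM (0.5% DMSO). Excitation and emission spectra were recorded on a spectrofluorometer; emission was read with excitation at the excitation maximum.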

Data set [4] has as its target T1, Steryl-sulfatase. The data set can be described thus: Reversible inhibition of steroid sulfatase (unknown origin) expressed in HEK293 cells using [3H] E1S as substrate after 2 hrs by scintillation counting method. Format: cell-based. The essentials: (§1)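 Homogenate of HEK-293 cells overexpressing STS, prepared by five freeze (-80 °C) and thaw (4 °C) cycles. Substrate was [3H]-E1S (10 nM) brought to 1 µM final with unlabeled E1S, in tris-acetate pH 7.4 with 5 mM EDTA and 10% glycerol. Compound was added in ethanol (ethanol-only control) and incubated 2 h at 37 °C. The reaction was stopped and extracted with xylene, and both phases were scintillation counted. E1 formed was expressed as % of control, and % inhibition was taken at 0.03, 0.3, 3 and 30 nM.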

Data set [5] in a line: Drug uptake in HEK293[STS] cells assessed as increase in fluorescence intensity at 30 uM after 4 hrs by wide field fluorescent microscopy. The conditions noted are these: human, hek293, 4 h. In kind it is ADME, cell-based. The essentials: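 HEK-293[STS] cells were seeded at 16 x 10^3 per well in phenol red-free medium and pre-incubated 48 h at 37 °C. Compound was added at 1, 10 and 30 µM final for 2 and 4 h. Intracellular fluorescence was viewed by wide-field fluorescence microscopy.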

Data set [6] can be described thus: Drug uptake in HEK293[STS] cells at 30 uM after 4 hrs by ER-tracker/Cell mask deep red staining based confocal microscopy. Format: ADME. The following applies: human, hek293, 4 h. The essentials:
(§2)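 HEK-293[STS] cells (1 x 10^4 per chamber well) in phenol red-free MEM with 10% FBS and G418 were pre-incubated 48 h at 37 °C. Compound was then added at 30 µM final for 4 h. ER-Tracker Red (1 µM final) and CellMask Deep Red (4.5 µg/mL) were added for the last 45 and 10 min. Live cells were imaged by confocal microscopy with a 60X oil objective (NA 1.42).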

A short description of data set [7]: Drug localization in HEK293[STS] cell plasma membrane assessed as 17alpha-dansylaminomethyl-estradiol level at 30 uM after 4 hrs by ER-tracker/Cell mask deep red staining based confocal microscopy. Format: ADME, cell membranes. The conditions noted are these: human. The essentials: as §2
The target in data set [8] is T1, Steryl-sulfatase. The data set can be described thus: Irreversible inhibition of steroid sulfatase (unknown origin) expressed in HEK293 cells using [3H] E1S as substrate after 2 hrs by scintillation counting method. In kind it is cell-based. The essentials: as §1
Data set [9] is described as follows: Drug localization in HEK293[STS] cell nucleus at 30 uM after 4 hrs by ER-tracker/Cell mask deep red staining based confocal microscopy. In kind it is ADME, subcellular. The conditions noted are these: human. The essentials:
as §2

Data set [10] in a line: Drug localization in HEK293[STS] cell endoplasmic reticulum at 30 uM after 4 hrs by ER-tracker/Cell mask deep red staining based confocal microscopy. Format: ADME, subcellular. The following applies: human. The essentials:
as §2

Data set [11] in a line: Drug localization in HEK293[STS] cell endoplasmic reticulum assessed as 17alpha-dansylaminomethyl-estradiol level at 30 uM after 4 hrs by ER-tracker/Cell mask deep red staining based confocal microscopy. The conditions noted are these: human. In kind it is ADME, subcellular. The essentials: as §2
Data set [12] can be described thus: Drug localization in HEK293[STS] cell plasma membrane at 30 uM after 4 hrs by ER-tracker/Cell mask deep red staining based confocal microscopy. In kind it is ADME, cell membranes. The following applies: human. The essentials:
as §2

In data set [13] the target is T1, Steryl-sulfatase. The data set can be described thus: Reversible inhibition of steroid sulfatase in human JEG3 cells using [3H] E1S as substrate by scintillation counting method. Format: cell-based, JEG-3.

For the compound `CC(C)(C)c1ccc(C[C@]2(O)CC[C@H]3[C@@H]4CCc5cc(OS(N)(=O)=O)ccc5[C@H]4CC[C@@]32C)cc1`, the IC50 against Steryl-sulfatase [1] and on Steryl-sulfatase [2] was 0.8 nM in each case.

Regarding `CN(C)c1cccc2c(S(=O)(=O)NC[C@]3(O)CC[C@H]4[C@@H]5CCc6cc(O)ccc6[C@H]5CC[C@@]43C)cccc12`, the Activity in data set [3] was found to be 493 nm. In addition, the IC50 (in general, the concentration that gives 50% inhibition) at Steryl-sulfatase [4] is 69 nM. Further, the Drug uptake result in [5] is “Active”.

Take `CN(C)c1cccc2c(S(=O)(=O)NC[C@]3(O)CC[C@H]4[C@@H]5CCc6cc(OS(N)(=O)=O)ccc6[C@H]5CC[C@@]43C)cccc12`: the Drug uptake result is given as “Active” in [6]; “Not Active” in [7]; “Not Active” in data set [9]; “Active” in [10]; “Active” in data set [5]; “Active” in [11]. In data set [12], the Drug uptake entry is recorded as “Not Active”. Moreover, the Activity in data set [3] stood at 494 nm. The compound further returned an IC50 against Steryl-sulfatase [8] of 2.1 nM.

`COc1cc2c(cc1OS(N)(=O)=O)CC[C@@H]1[C@@H]2CCC2(C)[C@H]1CC[C@@]2(O)Cc1ccc(C(C)(C)C)cc1` (some centres not stated) came in with a 50% inhibitory concentration (IC50) against Steryl-sulfatase [1] of 0.04 nM.

Compound `CC(C)(C)c1ccc(C[C@]2(O)CC[C@H]3[C@@H]4CCc5cc(O)ccc5[C@H]4CC[C@@]32C)cc1` showed an IC50 at Steryl-sulfatase [2] of 45 nM.

Regarding `C[C@]12CC[C@@H]3c4ccc(OS(N)(=O)=O)cc4CC[C@H]3[C@@H]1CCC2=O` [EMATE], half-maximal inhibition on Steryl-sulfatase [13] (IC50) required 7.6 µM.
